A short description of experiment [1]: Inhibition of Escherichia coli topoisomerase assessed as reduction in relaxation of supercoiled pNO1 DNA measured after 30 mins by fluorescence assay. The gist of the method: (§1)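 Enzyme run per an earlier-reported procedure; IC50 fitted from seven inhibitor concentrations, mean of three independent measurements.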
For the next experiment, the system named is Pseudomonas aeruginosa. Description: Antibacterial activity against Pseudomonas aeruginosa ATCC 27853 assessed as inhibition of bacterial growth by CLSI protocol based broth microdilution assay. It is filed as functional. Background: Dilution methods test growth across graded concentrations, often in twofold steps.
The next experiment deals with Acinetobacter baumannii. Description: Antibacterial activity against Acinetobacter baumannii ATCC 17978 assessed as inhibition of bacterial growth by CLSI protocol based broth microdilution assay. The format is functional.
The subject of a further experiment is Escherichia coli. Description: Antibacterial activity against Escherichia coli ATCC 25922 assessed as inhibition of bacterial growth by CLSI protocol based broth microdilution assay. It is filed as functional.
Experiment [2] deals with Staphylococcus aureus. Description: Antibacterial activity against Staphylococcus aureus ATCC 29213 assessed as inhibition of bacterial growth by CLSI protocol based broth microdilution assay. It is filed as functional.
The subject of another experiment is Enterococcus faecalis. Description: Antibacterial activity against Enterococcus faecalis ATCC 29212 assessed as inhibition of bacterial growth by CLSI protocol based broth microdilution assay. It is filed as functional.
The nature of experiment [3]: Inhibition of Staphylococcus aureus topoisomerase assessed as reduction in relaxation of supercoiled pNO1 DNA measured after 30 mins by fluorescence assay. The gist of the method:
as §1

Experiment [4] deals with Staphylococcus aureus. Description: Antibacterial activity against methicillin-resistant Staphylococcus aureus ATCC 43300 assessed as inhibition of bacterial growth by CLSI protocol based broth microdilution assay. It is filed as functional. Put shortly: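 Minimum inhibitory concentration by standard serial broth microdilution following CLSI guidelines. Medium was MHBII broth (22 g/L powder: beef extract, casein acid hydrolysate, starch), with MHBII agar (14 g agar per L broth). Where noted, assayed without and with efflux pump substrate phenylalanine-arginine β-naphthylamide (PAβN).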

The target in experiment [5] is DNA gyrase (Staphylococcus aureus, UniProt P0A0K8+P20831). Description: Inhibition of Staphylococcus aureus DNA gyrase assessed reduction in supercoiling of relaxed pNO1 DNA measured after 30 mins by fluorescence assay.
Another experiment relates to Klebsiella pneumoniae. Description: Antibacterial activity against Klebsiella pneumoniae ATCC 10031 assessed as inhibition of bacterial growth by CLSI protocol based broth microdilution assay. It is filed as functional.
Experiment [6] addresses DNA gyrase (Escherichia coli, UniProt P0AES4+P0AES6). Description: Inhibition of Escherichia coli DNA gyrase assessed as reduction in supercoiling of relaxed pNO1 DNA measured after 30 mins by fluorescence assay.

≈ marks a conversion by molar mass, not a printed value.

Sequence of DNA gyrase (Staphylococcus aureus, UniProt P0A0K8+P20831) (P0A0K8 whole entry): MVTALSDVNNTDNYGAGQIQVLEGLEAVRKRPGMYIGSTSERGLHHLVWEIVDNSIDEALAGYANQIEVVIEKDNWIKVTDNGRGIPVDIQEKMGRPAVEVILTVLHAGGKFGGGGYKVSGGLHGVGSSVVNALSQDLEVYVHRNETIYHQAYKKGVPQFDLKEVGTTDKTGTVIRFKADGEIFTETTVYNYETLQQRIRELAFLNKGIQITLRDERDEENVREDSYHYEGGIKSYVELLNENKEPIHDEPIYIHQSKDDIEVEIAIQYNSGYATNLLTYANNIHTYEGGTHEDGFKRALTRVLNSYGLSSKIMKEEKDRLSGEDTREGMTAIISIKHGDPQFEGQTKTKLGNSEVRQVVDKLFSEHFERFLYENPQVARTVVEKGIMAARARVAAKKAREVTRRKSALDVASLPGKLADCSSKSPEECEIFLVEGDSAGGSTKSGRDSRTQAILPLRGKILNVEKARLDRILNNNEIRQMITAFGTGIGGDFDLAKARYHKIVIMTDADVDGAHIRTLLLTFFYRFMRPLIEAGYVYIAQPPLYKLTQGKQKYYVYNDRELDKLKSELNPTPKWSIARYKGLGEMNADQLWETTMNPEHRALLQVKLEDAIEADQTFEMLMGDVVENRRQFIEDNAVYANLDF
Sequence of DNA gyrase (Staphylococcus aureus, UniProt P0A0K8+P20831) (P20831 whole entry): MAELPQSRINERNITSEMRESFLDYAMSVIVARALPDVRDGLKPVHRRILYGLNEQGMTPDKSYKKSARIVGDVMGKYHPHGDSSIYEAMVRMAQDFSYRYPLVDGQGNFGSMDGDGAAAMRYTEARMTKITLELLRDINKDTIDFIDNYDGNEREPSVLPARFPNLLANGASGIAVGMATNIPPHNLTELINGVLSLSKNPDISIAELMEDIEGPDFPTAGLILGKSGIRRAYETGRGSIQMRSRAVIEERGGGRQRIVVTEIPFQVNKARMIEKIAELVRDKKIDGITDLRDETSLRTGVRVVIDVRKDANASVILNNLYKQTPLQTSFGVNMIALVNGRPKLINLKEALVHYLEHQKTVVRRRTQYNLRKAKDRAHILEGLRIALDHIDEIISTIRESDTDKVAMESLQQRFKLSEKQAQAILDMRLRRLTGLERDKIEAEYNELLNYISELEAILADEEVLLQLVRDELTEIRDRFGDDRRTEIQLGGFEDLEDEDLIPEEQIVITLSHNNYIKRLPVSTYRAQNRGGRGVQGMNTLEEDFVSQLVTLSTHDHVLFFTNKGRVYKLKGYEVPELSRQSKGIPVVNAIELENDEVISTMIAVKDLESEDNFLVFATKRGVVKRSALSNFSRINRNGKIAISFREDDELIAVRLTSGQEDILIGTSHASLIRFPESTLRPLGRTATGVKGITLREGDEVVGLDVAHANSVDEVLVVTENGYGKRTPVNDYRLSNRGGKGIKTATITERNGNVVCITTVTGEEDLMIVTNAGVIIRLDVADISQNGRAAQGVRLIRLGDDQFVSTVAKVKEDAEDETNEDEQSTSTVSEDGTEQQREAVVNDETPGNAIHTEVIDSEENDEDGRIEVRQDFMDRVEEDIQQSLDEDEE

A word on the IC50: it is the concentration that gives 50% inhibition. Broadly, the MIC is the least concentration at which growth counts as inhibited. In the case of `Cc1[nH]c(C(=O)N(c2nc3ccc(C(=O)O)cc3s2)C2CC2)c(Cl)c1Cl`, the IC50 (in experiment [1]; in experiment [3]; against DNA gyrase [5]) was more than 1000 nM throughout. In addition, the MIC with Pseudomonas aeruginosa is more than 64 µg/mL; in the experiment on Acinetobacter baumannii, more than 64 µg/mL; in the experiment on Escherichia coli it was more than 64 µg/mL; with Staphylococcus aureus [2] it was 2 µg/mL (≈ 4.87 µM); with Enterococcus faecalis, 0.25 µg/mL (≈ 0.609 µM); in the experiment on Staphylococcus aureus [4], 2 µg/mL (≈ 4.87 µM). The MIC with Klebsiella pneumoniae turned out to be 64 µg/mL (≈ 156 µM).
Take `Cc1[nH]c(C(=O)Nc2nc3ccc(C(=O)O)cc3s2)c(Cl)c1Br`: the IC50 in [1] is 220 nM; on DNA gyrase [6], less than 10 nM; in experiment [3] it was 61 nM; on DNA gyrase [5], 24 nM. The MIC with Pseudomonas aeruginosa is 8 µg/mL (≈ 19.3 µM); in the experiment on Acinetobacter baumannii, 4 µg/mL (≈ 9.65 µM); with Escherichia coli it was more than 64 µg/mL; in the experiment with Staphylococcus aureus [2], 0.125 µg/mL (≈ 0.301 µM); with Enterococcus faecalis, 0.0625 µg/mL (≈ 0.151 µM); with Staphylococcus aureus [4] it was 2 µg/mL (≈ 4.82 µM). Also, the MIC in the experiment on Klebsiella pneumoniae worked out at 2 µg/mL (≈ 4.82 µM).
Regarding `Cc1[nH]c(C(=O)Nc2nc3c(F)cc(C(=O)O)cc3s2)c(Cl)c1Cl`, the IC50 in experiment [1] is 200 nM; at DNA gyrase [6], less than 10 nM; in experiment [3] it was 240 nM; against DNA gyrase [5], 17 nM. The MIC with Pseudomonas aeruginosa is 64 µg/mL (≈ 165 µM); in the experiment with Acinetobacter baumannii, 8 µg/mL (≈ 20.6 µM); with Escherichia coli, 16 µg/mL (≈ 41.2 µM); in the experiment on Staphylococcus aureus [2] it was 0.5 µg/mL (≈ 1.29 µM); with Enterococcus faecalis, 0.0625 µg/mL (≈ 0.161 µM); in the experiment with Staphylococcus aureus [4], 0.0625 µg/mL (≈ 0.161 µM). Besides, the MIC with Klebsiella pneumoniae is 4 µg/mL (≈ 10.3 µM).
As to `Cc1[nH]c(C(=O)N(c2nc3ccc(C(=O)O)cc3s2)C(C)C)c(Cl)c1Cl`, the IC50 (in experiment [1]; in experiment [3]; against DNA gyrase [5]) was more than 1000 nM in each case.
In the case of `Cc1[nH]c(C(=O)Nc2nc3ccc(C(=O)NCC#N)cc3s2)c(Cl)c1Cl`, the 50% inhibitory concentration (IC50) in experiment [1] was more than 1000 nM; in experiment [3], more than 1000 nM; against DNA gyrase [5] it was 310 nM.
For `Cc1[nH]c(C(=O)Nc2nc3c(OCc4ccccc4)cc(C(=O)O)cc3s2)c(Cl)c1Cl`, the MIC with Pseudomonas aeruginosa is 2 µg/mL (≈ 4.2 µM); in the experiment with Acinetobacter baumannii it was 2 µg/mL (≈ 4.2 µM); in the experiment with Escherichia coli, 16 µg/mL (≈ 33.6 µM); in the experiment with Staphylococcus aureus [2], 0.5 µg/mL (≈ 1.05 µM); with Enterococcus faecalis it was less than 0.0212 µg/mL; in the experiment with Staphylococcus aureus [4], 0.0625 µg/mL (≈ 0.131 µM). The MIC in the experiment with Klebsiella pneumoniae was found to be 1 µg/mL (≈ 2.1 µM). Further, in experiment [3], the IC50 was 68 nM.
In the case of `Cc1[nH]c(C(=O)Nc2nc3c(OCc4ccccc4)cc(C(N)=O)cc3s2)c(Cl)c1Cl`, the IC50 (in experiment [1]; in experiment [3]; at DNA gyrase [5]) was more than 1000 nM in each case.
For `O=C(NO)c1ccc2nc(NC(=O)c3cc(Br)c(Br)[nH]3)sc2c1`, the IC50 (in [1]; in experiment [3]; on DNA gyrase [5]) was more than 1000 nM throughout.
Take `O=C(O)c1cc(O)c2nc(NC(=O)c3cc(Br)c(Br)[nH]3)sc2c1`: the results for the IC50 (in experiment [1]; in [3]; on DNA gyrase [5]) were 180 nM, 240 nM and 170 nM, respectively.
Consider `Cc1[nH]c(C(=O)Nc2nc3ccc(C(=O)O)cc3s2)c(Cl)c1Cl`, for which the IC50 in [1] stood at 500 nM; in [3], 66 nM. Besides, the MIC in the experiment with Pseudomonas aeruginosa stood at 8 µg/mL (≈ 21.6 µM); in the experiment with Acinetobacter baumannii it was 4 µg/mL (≈ 10.8 µM); in the experiment on Escherichia coli, 4 µg/mL (≈ 10.8 µM); in the experiment with Staphylococcus aureus [2], 1 µg/mL (≈ 2.7 µM); with Enterococcus faecalis, 0.125 µg/mL (≈ 0.338 µM); with Staphylococcus aureus [4], 0.125 µg/mL (≈ 0.338 µM). The MIC in the experiment on Klebsiella pneumoniae came to 1 µg/mL (≈ 2.7 µM).
`Cc1[nH]c(C(=O)Nc2nc3ccc(C#N)cc3s2)c(Cl)c1Cl`: the IC50 (in [1]; on DNA gyrase [6]; in experiment [3]; at DNA gyrase [5]) was more than 1000 nM each time.
For the compound `Cc1[nH]c(C(=O)Nc2nc3c(OCCN4CCOCC4)cc(C(=O)O)cc3s2)c(Cl)c1Cl`, the concentration for half-maximal inhibition (IC50) in experiment [1] is 220 nM; on DNA gyrase [6] it was less than 10 nM; in experiment [3], 66 nM; on DNA gyrase [5], 17 nM.
In the case of `Cc1[nH]c(C(=O)Nc2nc3c(OCc4cccc(F)c4)cc(C(=O)O)cc3s2)c(Cl)c1Cl`, the MIC was 64 µg/mL (≈ 129 µM) in the experiment on Pseudomonas aeruginosa; 2 µg/mL (≈ 4.05 µM) with Acinetobacter baumannii; 0.0625 µg/mL (≈ 0.126 µM) with Staphylococcus aureus [2]; 0.001 µg/mL (≈ 0.00202 µM) with Enterococcus faecalis; 0.0625 µg/mL (≈ 0.126 µM) in the experiment with Staphylococcus aureus [4]; more than 64 µg/mL in the experiment on Klebsiella pneumoniae. For the same compound, the IC50 (in [3]; against DNA gyrase [5]) was less than 10 nM each time.
With `Cc1[nH]c(C(=O)Nc2nc3c(OCCN4CCOCC4)cc(C(=O)NCC#N)cc3s2)c(Cl)c1Cl`, the IC50 is more than 1000 nM in experiment [1], less than 10 nM at DNA gyrase [6], 520 nM in [3] and 100 nM against DNA gyrase [5].
For the compound `O=C(O)c1ccc2nc(NC(=O)c3cc(Cl)c(Cl)[nH]3)sc2c1`, the IC50 is 280 nM in experiment [1], more than 1000 nM in experiment [3] and 500 nM against DNA gyrase [5].
Regarding `Cc1[nH]c(C(=O)Nc2nc3ccc(C(N)=O)cc3s2)c(Cl)c1Cl`, the IC50 in experiment [1] turned out to be 490 nM; in experiment [3], 320 nM; on DNA gyrase [5], 59 nM.
`Cc1[nH]c(C(=O)Nc2nc3c(OCc4ccc(C(=O)O)cc4)cc(C(=O)O)cc3s2)c(Cl)c1Cl`: the half-inhibitory concentration (IC50) in experiment [1] was 260 nM; at DNA gyrase [6], less than 10 nM; in [3], 12 nM; on DNA gyrase [5], less than 10 nM.
Take `Cc1[nH]c(C(=O)Nc2nc3ccc(C(=O)NO)cc3s2)c(Cl)c1Cl`: the values for the IC50 (in [1]; in experiment [3]; at DNA gyrase [5]) were more than 1000 nM, more than 1000 nM and 720 nM, respectively. Moreover, the MIC in the experiment with Pseudomonas aeruginosa was more than 64 µg/mL; with Acinetobacter baumannii, more than 64 µg/mL; in the experiment with Escherichia coli, more than 64 µg/mL; in the experiment on Staphylococcus aureus [2], 64 µg/mL (≈ 166 µM); in the experiment with Enterococcus faecalis, 0.5 µg/mL (≈ 1.3 µM); in the experiment on Staphylococcus aureus [4], 32 µg/mL (≈ 83.1 µM). Further, in the experiment on Klebsiella pneumoniae, the MIC is more than 64 µg/mL.
Turning to `Cc1[nH]c(C(=O)Nc2nc3cc(C(=O)O)ccc3s2)c(Cl)c1Cl`, the IC50 (in experiment [1]; in experiment [3]; against DNA gyrase [5]) was more than 1000 nM in each case.
For `O=C(O)c1ccc2nc(NC(=O)c3cc(Br)c(Br)[nH]3)sc2c1`, the IC50 was more than 1000 nM in experiment [1], 300 nM in [3] and more than 1000 nM against DNA gyrase [5].
As for `Cc1[nH]c(C(=O)Nc2nc3c(OCc4ccccc4)cc(C#N)cc3s2)c(Cl)c1Cl`, the IC50 (in [1]; on DNA gyrase [6]; in [3]; against DNA gyrase [5]) was more than 1000 nM throughout.
Take `Cc1[nH]c(C(=O)Nc2nc3c(OCc4cccc(C(=O)O)c4)cc(C(=O)O)cc3s2)c(Cl)c1Cl`: the IC50 in experiment [1] is 170 nM; on DNA gyrase [6], less than 10 nM; in experiment [3] it was 13 nM; against DNA gyrase [5] it was less than 10 nM.
With `Cc1[nH]c(C(=O)Nc2nc3c(OCc4ccccc4)cc(-c4nnn[nH]4)cc3s2)c(Cl)c1Cl`, the MIC in the experiment on Pseudomonas aeruginosa was more than 64 µg/mL; in the experiment with Acinetobacter baumannii, more than 64 µg/mL; with Escherichia coli, more than 64 µg/mL; in the experiment on Staphylococcus aureus [2] it was 4 µg/mL (≈ 7.99 µM); with Enterococcus faecalis it was 0.125 µg/mL (≈ 0.25 µM); in the experiment on Staphylococcus aureus [4] it was 4 µg/mL (≈ 7.99 µM). Also, in the experiment on Klebsiella pneumoniae, the MIC is more than 64 µg/mL. The concentration for half-maximal inhibition (IC50) in experiment [3] is 89 nM; against DNA gyrase [5], 26 nM.
In the case of `COc1ccc2nc(NC(=O)c3[nH]c(C)c(Cl)c3Cl)sc2c1`, the IC50 (in experiment [1]; at DNA gyrase [6]; in experiment [3]; against DNA gyrase [5]) was more than 1000 nM in each case.
`Cc1[nH]c(C(=O)Nc2nc3c(OCCN)cc(C(=O)O)cc3s2)c(Cl)c1Cl`: the IC50 in [1] is more than 1000 nM; on DNA gyrase [6], less than 10 nM; in experiment [3], 160 nM; at DNA gyrase [5], 48 nM.

Values taken from ChEMBL document CHEMBL4813947, “New dual ATP-competitive inhibitors of bacterial DNA gyrase and topoisomerase IV active against ESKAPE pathogens” (Eur J Med Chem, 2021).
